# Assay outcomes: PubChem BioAssay, Broad Institute
# PglD inh = PglD (C. jejuni) enzyme inhibition; purified PglD enzyme, DTNB colorimetric CoA detection; inhibition, % at 12.5 µM; 0.098% of 360,000 active; AID 602405; in the data active = inhibition above about 16%, passing the limit was not always enough; inconclusive = no clear call, values can overlap the other calls
# ERAP1 HTS inh = inhibitors of human ERAP1 aminopeptidase; 0.15% of 340,000 active; Q9NZ08; AID 652197; inhibition, % at 10.7 µM; recombinant ERAP1, Leu-AMC fluorescence, 60 min;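 active = mean replicate inhibition of at least 30%, or all replicates individually reaching that 30% level; inactive = mean below 30% and not every replicate reaching it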;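 note: 0% = neutral control wells and 100% = L-leucinethiol positive control wells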
# Target sequence (Q9NZ08 whole entry, looked up): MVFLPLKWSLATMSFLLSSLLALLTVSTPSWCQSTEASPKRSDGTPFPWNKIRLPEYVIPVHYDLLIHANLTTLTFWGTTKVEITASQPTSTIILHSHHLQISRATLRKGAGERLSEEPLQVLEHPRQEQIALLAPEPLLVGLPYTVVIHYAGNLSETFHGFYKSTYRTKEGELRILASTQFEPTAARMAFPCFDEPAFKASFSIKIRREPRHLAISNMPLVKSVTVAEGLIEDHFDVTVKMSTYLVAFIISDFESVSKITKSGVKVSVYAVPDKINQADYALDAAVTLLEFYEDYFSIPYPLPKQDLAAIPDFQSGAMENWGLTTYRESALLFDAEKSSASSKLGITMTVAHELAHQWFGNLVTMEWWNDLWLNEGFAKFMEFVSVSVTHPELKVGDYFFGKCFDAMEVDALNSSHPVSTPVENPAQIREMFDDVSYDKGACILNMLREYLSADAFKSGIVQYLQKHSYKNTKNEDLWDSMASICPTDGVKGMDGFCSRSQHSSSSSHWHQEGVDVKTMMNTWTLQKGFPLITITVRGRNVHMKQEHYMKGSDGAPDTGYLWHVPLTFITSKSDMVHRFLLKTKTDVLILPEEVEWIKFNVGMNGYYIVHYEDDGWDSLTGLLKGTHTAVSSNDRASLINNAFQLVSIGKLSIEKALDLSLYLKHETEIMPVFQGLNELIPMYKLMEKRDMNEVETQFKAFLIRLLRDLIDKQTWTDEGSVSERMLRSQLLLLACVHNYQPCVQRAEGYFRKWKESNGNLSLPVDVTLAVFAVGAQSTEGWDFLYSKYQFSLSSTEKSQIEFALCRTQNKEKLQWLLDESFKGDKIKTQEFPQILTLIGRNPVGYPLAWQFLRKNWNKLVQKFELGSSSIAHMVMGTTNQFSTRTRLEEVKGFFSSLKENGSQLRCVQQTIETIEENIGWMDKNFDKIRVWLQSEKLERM
# DENV2 CPE = inhibitors of DENV2 cytopathic effect | AID 651640 | CPE inhibition, % at 9.99 µM | DENV2-infected cells, cytopathic effect rescue, plate reader | 1.7% of 350,000 active; in the data active = CPE inhibition above about 20%, passing the limit was not always enough; inconclusive = no clear call, values can overlap the other calls; tested in BHK-21 cells;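 note: 0% = median of neutral control wells and 100% = median of positive control wells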
# E-selectin induc = E-selectin induction on HUVECs; P16581; HUVEC E-selectin immunofluorescence imaging; normalized: neutral wells 0, TNF-alpha wells 100; activation, % at 7.58 µM; 0.37% of 260,000 active;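 active = mean E-selectin-positive cell signal at least 10% of the positive control, reached in at least 60% of replicates, without over 20% cell loss; inconclusive = no rule given, readout overlaps actives, possibly toxicity-flagged; inactive = the rest, including those meeting only one limit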
#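 Test system – human umbilical vein endothelial cells (HUVEC), E-selectin induction · Input – 3,000 HUVEC seeded per well · Buffer or medium – EGM-2, gelatin · Compound dosing – single-point compound dose · Detection – immunofluorescence imaging · Measure – percent E-selectin-positive cells · Controls – TNF-alpha high, DMSO low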
# SIRT5 block = sirtuin-5 (human) deacylase inhibition. Q9NXA8. Purified SirT5, succinyl-peptide AMC, trypsin-coupled fluorescence. inhibition, % at 15 µM. 1.1% of 330,000 active. AID 652115; in the data active = inhibition above about 15%; inconclusive = no clear call, values can overlap the other calls
# * marks the source's active call; other numbers are inactive results; u = inconclusive; x = no result shown. Only some compounds are listed: those with a hit (about 2.5% of all), similar ones and a draw of the others.
SMILES,PglD inh,ERAP1 HTS inh,DENV2 CPE,E-selectin induc,SIRT5 block
COc1ccc(S(=O)(=O)Nc2ccc3c(c2)C(=O)N([C@H](C)CO)C[C@@H](C)[C@H](CN(C)Cc2ccncc2)OCCCC[C@H](C)O3)cc1,5.6,-1.0,-11.5,0.0,2.0
CCOC(=O)c1ccc(NC(=O)c2nc[nH]c2C(=O)NC[C@H](C)O)cc1,-1.7,-2.0,80.1*,x,0.8
Cc1cccc(C)c1NC(=O)CN(Cc1ccccc1)Cc1ccccc1,-4.5,2.0,2.3,-0.1,34.4*
C(=C(c1ccccc1)c1ccccc1)c1ccccn1,5.8,-2.6,54.3*,-0.3,x
COc1ccc(Cc2nnc(SCC(=O)N3CCCC3)o2)cc1,x,0.2,3.5,2.6,9.8
CCCc1cc(=O)[nH]c(NCCc2ccccc2)n1,-2.3,0.7,2.6,0.1,0.5
O=C(NC1CCN(Cc2ccccc2)CC1)c1ccc(CS(=O)c2ccc(F)cc2)o1 (stereo not drawn),-4.4,-3.0,8.5,0.0,-1.4
C[C@H](CO)N1C[C@H](C)[C@@H](CN(C)S(=O)(=O)c2cccc(F)c2)Oc2ncc(C#CC3CCCCC3)cc2C1=O,1.4,0.1,7.6,x,30.2*
COc1ccc(C(=O)N2CC3(CC(c4cccc(NC(=O)COc5ccc(Cl)cc5)c4)=NO3)C[C@@H]2C(N)=O)cc1 (stereo partly drawn),-6.2,4.6,0.2,0.1,-4.3
O=C(COC(=O)c1ccco1)NC12CC3CC(CC(C3)C1)C2,0.8,1.7,7.6,-0.2,-1.4
O=C(CN1C(=O)CCC1=O)NC(=O)NC1CCCC1,2.9,1.7,4.6,x,-2.4
CNC[C@H]1OCCCC[C@@H](C)Oc2ccc(NS(=O)(=O)c3c(C)noc3C)cc2C(=O)N([C@@H](C)CO)C[C@H]1C,0.1,x,-16.8,0.0,x
Cc1cccc(NC(=O)CCCN2C(=O)C(c3ccccc3)Oc3cccnc32)c1C (stereo not drawn),x,-2.6,u,57.4*,-3.4
c1ccc(CCN=C2CCCc3c2[nH]c2ccccc32)cc1,-2.8,x,2.3,x,8.6
COCCN(C(=S)Nc1cccc(C)c1)C(C)c1cccs1 (stereo not drawn),x,1.6,30.4*,-0.7,1.7
CC(=O)N1[C@H](CO)[C@@H](c2ccc(-c3cccc(F)c3)cc2)[C@H]1CNC(=O)C1CC1,3.8,x,124.2*,0.1,x
O=C(NCCN1CCOCC1)[C@@]1(CCS(=O)(=O)c2ccccc2)N=C(c2ccc(OCCCO)cc2)O[C@H]1c1ccccc1,-1.3,-1.8,-5.6,x,-0.7
O=C(Nc1ccc(C(=O)N2CCCC2)cc1)c1cccc(C(F)(F)F)c1,-3.8,-2.6,14.7,-0.1,-1.2
CN(C)C(=O)c1ccc(-c2ccc3c(c2)[C@@H]2[C@@H](CCN2S(=O)(=O)c2ccccc2)[C@@H](CO)N3)cc1,-0.8,x,x,-0.2,x
O=C(Nc1sc2c(c1CN1CCOCC1)CCC2)c1ccc(F)cc1,1.4,-1.4,-9.5,0.9,-4.9
NC(=O)c1cc2cc(Cl)ccc2oc1=O,4.0,x,x,x,x
COc1ccc(S(=O)(=O)N2CCCCN3[C@H](CO)[C@H](c4ccc(C#CC(C)C)cc4)[C@H]3C2)cc1,-11.1,0.1,-24.7,0.1,19.9*
Cc1nc2cc(NC(=O)c3ccc([N+](=O)[O-])s3)ccc2s1,-4.3,-4.7,72.8*,-0.2,1.1
CCN1CCN(c2cc(C)c3cc(NC(=S)NCCN(C)C)ccc3n2)CC1,1.4,3.4,-6.3,0.7,21.4*
COc1ccc(OC)c(S(=O)(=O)N/N=C(/C)c2c[nH]c3ccccc23)c1,8.7,-0.8,-2.7,0.8,-2.5
SMILES,PglD inh,ERAP1 HTS inh,DENV2 CPE,E-selectin induc,SIRT5 block
CO[C@@H]1CN(C)C(=O)c2cc(NC(=O)C3CCC3)ccc2OC[C@@H](C)N(Cc2ccncc2)C[C@@H]1C,3.4,4.5,41.2*,-0.1,-8.0
COc1ccc(NC(=O)N(C)C[C@H]2Oc3ccc(NC(=O)Cc4cn(C)c5ccccc45)cc3C(=O)N([C@H](C)CO)C[C@@H]2C)cc1,-3.4,0.7,u,32.0*,3.2
CC[n+]1c(C)cc(C)n1-c1ccccc1,x,102.2*,-5.7,x,-0.3
Cc1ccc(Cc2c(-c3ccc(Cl)cc3)nc3ccc(Cl)cn23)cc1,0.6,0.2,-2.3,-0.1,-4.0
CCOC(=O)N1CCN(C(=O)Cc2ccccc2[N+](=O)[O-])CC1,0.1,-2.6,1.1,x,-1.8
Cc1noc(C)c1NC(=O)Nc1cccc2c1O[C@H](CN(C)Cc1ccc3c(c1)OCO3)[C@@H](C)CN([C@H](C)CO)C2=O,0.9,-6.3,1.1,-2.8,x
Cc1ccc(S(=O)(=O)N[C@H]2C=C[C@@H](CC(=O)O)O[C@H]2CO)cc1,1.1,4.1,1.6,-0.1,1.6
COc1ccccc1C(=O)NC(C(=O)NCCc1nc2ccccc2[nH]1)=C(C)C,-3.5,-1.7,0.5,0.0,0.7
C[C@@H]1CN([C@H](C)CO)C(=O)c2cc(NC(=O)Nc3ccc4c(c3)OCO4)ccc2O[C@H]1CN(C)S(=O)(=O)c1ccccc1,1.3,-3.1,-7.1,33.7*,0.6
COC(=O)C1=C(C)NC(=O)/C1=C\c1cccs1,3.6,x,x,x,x
C[C@H](CO)N1C[C@H](C)[C@@H](CN(C)Cc2ccncc2)Oc2cc(-c3cncnc3)ccc2S1(=O)=O,-1.3,0.1,8.7,-0.1,-6.4
COc1ccc(NC(=O)N(C)C[C@H]2Oc3ccc(NC(=O)Cc4cn(C)c5ccccc45)cc3C(=O)N([C@@H](C)CO)C[C@@H]2C)cc1,-1.2,0.3,x,-0.7,4.8
CNS(=O)(=O)c1cc(NC(=O)c2cccc3cccnc23)ccc1C,-2.2,-2.1,-2.8,0.1,-1.7
NC(=O)[C@@H]1CC2(CC(c3cccc(NC(=O)COc4ccc(Cl)cc4)c3)=NO2)CN1C(=O)c1ccccc1 (stereo partly drawn),-3.3,-1.7,65.7*,0.2,4.6
COC(=O)c1cn(C(=O)c2ccccc2Cl)c2ccccc12,x,-2.5,-0.1,x,26.0*
C[C@H](NC(=O)[C@@H]1CCCN1C(=O)[C@@H]1CCCN1C(=O)OC(C)(C)C)c1ccccc1,x,0.4,u,0.0,16.4*
C[C@H]1CN([C@@H](C)CO)C(=O)c2c(c3ccccc3n2C)-c2ccccc2CO[C@H]1CN(C)S(=O)(=O)c1ccc(F)cc1,3.1,-1.3,-11.2,-0.3,21.1*
Oc1ccc(-c2cnns2)c(O)c1,x,2.4,13.1,1.7,30.6*
O=C(Cc1ccccc1)c1ccc(O)cc1,4.9,4.0,-3.7,-0.1,17.7*
